Assay results from ChEMBL document CHEMBL5046302, “Identification and Evaluation of Brominated Carbazoles as a Novel Antibiotic Adjuvant Scaffold in MRSA” (2022).
The source made the active and inactive calls. The rule behind the calls is not given here.

Legend:
Format in all cases: functional
Staphylococcus aureus [1] = test: Potentiation of oxacillin induced antibacterial activity against methicillin-resistant Staphylococcus aureus COL assessed as oxacillin MIC at 25 uM after 18 hrs by CLSI protocol based broth microdilution assay
Staphylococcus aureus [2] = test: Potentiation of methicillin induced antibacterial activity against methicillin-resistant Staphylococcus aureus USA100 assessed as fold change in methicillin MIC at 25 uM after 18 hrs by CLSI protocol based broth microdilution assay
Staphylococcus aureus [3] = test: Potentiation of oxacillin induced antibacterial activity against methicillin-resistant Staphylococcus aureus USA300 assessed as oxacillin MIC at 25 uM after 18 hrs by CLSI protocol based broth microdilution assay
Staphylococcus aureus [4] = test: Potentiation of oxacillin induced antibacterial activity against methicillin-resistant Staphylococcus aureus assessed as fold decrease in blaZ gene expression at 25 uM by RT-qPCR analysis
In short: (§1)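 Fold dampening is the relative mRNA level of the gene, normalised to 16S rRNA, in oxacillin-treated cells divided by that in cells cotreated with oxacillin plus carbazole. Carbazole was used at 25 or 50 μM, as given in each line.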

Staphylococcus aureus [5] = test: Potentiation of cefoxitin induced antibacterial activity against methicillin-resistant Staphylococcus aureus COL assessed as cefoxitin MIC at 25 uM after 18 hrs by CLSI protocol based broth microdilution assay
Staphylococcus aureus [6] = test: Potentiation of ampicillin induced antibacterial activity against methicillin-resistant Staphylococcus aureus USA300 assessed as ampicillin MIC at 25 uM after 18 hrs by CLSI protocol based broth microdilution assay
Staphylococcus aureus [7] = test: Upregulation of mecA gene expression in methicillin-resistant Staphylococcus aureus COL at 25 uM by RT-PCR method
Staphylococcus aureus [8] = test: Potentiation of cefoxitin induced antibacterial activity against methicillin-resistant Staphylococcus aureus USA300 assessed as fold change in cefoxitin MIC at 25 uM after 18 hrs by CLSI protocol based broth microdilution assay
Staphylococcus aureus [9] = test: Upregulation of blaZ gene expression in methicillin-resistant Staphylococcus aureus ATCC 43300 at 25 uM by RT-PCR method
Staphylococcus aureus [10] = test: Upregulation of mecA gene expression in methicillin-resistant Staphylococcus aureus USA300 at 25 uM by RT-PCR method
Staphylococcus aureus [11] = test: Potentiation of methicillin induced antibacterial activity against methicillin-resistant Staphylococcus aureus COL assessed as fold change in methicillin MIC at 25 uM after 18 hrs by CLSI protocol based broth microdilution assay
Staphylococcus aureus [12] = test: Potentiation of methicillin induced antibacterial activity against methicillin-resistant Staphylococcus aureus ATCC 43300 assessed as methicillin MIC at 25 uM after 18 hrs by CLSI protocol based broth microdilution assay
Staphylococcus aureus [13] = test: Potentiation of ampicillin induced antibacterial activity against methicillin-resistant Staphylococcus aureus COL assessed as ampicillin MIC at 25 uM after 18 hrs by CLSI protocol based broth microdilution assay
Staphylococcus aureus [14] = test: Potentiation of methicillin induced antibacterial activity against methicillin-resistant Staphylococcus aureus COL assessed as methicillin MIC at 25 uM after 18 hrs by CLSI protocol based broth microdilution assay
Staphylococcus aureus [15] = test: Potentiation of cefoxitin induced antibacterial activity against methicillin-resistant Staphylococcus aureus USA300 assessed as cefoxitin MIC at 25 uM after 18 hrs by CLSI protocol based broth microdilution assay
Staphylococcus aureus [16] = test: Potentiation of cefoxitin induced antibacterial activity against methicillin-resistant Staphylococcus aureus USA100 assessed as cefoxitin MIC at 25 uM after 18 hrs by CLSI protocol based broth microdilution assay
Staphylococcus aureus [17] = test: Potentiation of cefoxitin induced antibacterial activity against methicillin-resistant Staphylococcus aureus COL assessed as fold change in cefoxitin MIC at 25 uM after 18 hrs by CLSI protocol based broth microdilution assay
Staphylococcus aureus [18] = test: Potentiation of ceftazidime induced antibacterial activity against methicillin-resistant Staphylococcus aureus ATCC 43300 assessed as ceftazidime MIC at 25 uM after 18 hrs by CLSI protocol based broth microdilution assay
Staphylococcus aureus [19] = test: Potentiation of ampicillin induced antibacterial activity against methicillin-resistant Staphylococcus aureus COL assessed as fold change in ampicillin MIC at 25 uM after 18 hrs by CLSI protocol based broth microdilution assay
Staphylococcus aureus [20] = test: Potentiation of ceftazidime induced antibacterial activity against methicillin-resistant Staphylococcus aureus USA100 assessed as fold change in ceftazidime MIC at 25 uM after 18 hrs by CLSI protocol based broth microdilution assay
Staphylococcus aureus [21] = test: Potentiation of methicillin induced antibacterial activity against methicillin-resistant Staphylococcus aureus USA300 assessed as methicillin MIC at 25 uM after 18 hrs by CLSI protocol based broth microdilution assay
Staphylococcus aureus [22] = test: Potentiation of ceftazidime induced antibacterial activity against methicillin-resistant Staphylococcus aureus USA100 assessed as ceftazidime MIC at 25 uM after 18 hrs by CLSI protocol based broth microdilution assay
Staphylococcus aureus [23] = test: Potentiation of oxacillin induced antibacterial activity against methicillin-resistant Staphylococcus aureus USA300 harboring stk1 deletion mutant co-transfected with a plasmid bearing stk1 assessed as oxacillin MIC at 25 uM after 18 hrs by CLSI protocol based broth microdilution assay
Staphylococcus aureus [24] = test: Potentiation of methicillin induced antibacterial activity against methicillin-resistant Staphylococcus aureus USA300 assessed as fold change in methicillin MIC at 25 uM after 18 hrs by CLSI protocol based broth microdilution assay
Staphylococcus aureus [25] = test: Potentiation of methicillin induced antibacterial activity against methicillin-resistant Staphylococcus aureus USA100 assessed as methicillin MIC at 25 uM after 18 hrs by CLSI protocol based broth microdilution assay
Staphylococcus aureus [26] = test: Potentiation of ceftazidime induced antibacterial activity against methicillin-resistant Staphylococcus aureus USA300 assessed as fold change in ceftazidime MIC at 25 uM after 18 hrs by CLSI protocol based broth microdilution assay
Staphylococcus aureus [27] = test: Upregulation of mecA gene expression in methicillin-resistant Staphylococcus aureus USA100 at 50 uM by RT-PCR method
Staphylococcus aureus [28] = test: Upregulation of blaZ gene expression in methicillin-resistant Staphylococcus aureus USA100 at 50 uM by RT-PCR method
Staphylococcus aureus [29] = test: Potentiation of oxacillin induced antibacterial activity against methicillin-resistant Staphylococcus aureus assessed as fold decrease in mecA gene expression at 50 uM by RT-qPCR analysis; in short: as §1
Staphylococcus aureus [30] = test: Potentiation of oxacillin induced antibacterial activity against methicillin-resistant Staphylococcus aureus USA300 harboring stk1 deletion mutant co-transfected with a plasmid bearing stk1 assessed as fold change in oxacillin MIC at 50 uM after 18 hrs by CLSI protocol based broth microdilution assay
Staphylococcus aureus [31] = test: Upregulation of mecA gene expression in methicillin-resistant Staphylococcus aureus USA300 at 50 uM by RT-PCR method
Staphylococcus aureus [32] = test: Upregulation of mecA gene expression in methicillin-resistant Staphylococcus aureus COL at 50 uM by RT-PCR method
Staphylococcus aureus [33] = test: Potentiation of oxacillin induced antibacterial activity against methicillin-resistant Staphylococcus aureus assessed as fold decrease in mecI gene expression at 50 uM by RT-qPCR analysis; in short: as §1
Staphylococcus aureus [34] = test: Upregulation of mecA gene expression in methicillin-resistant Staphylococcus aureus ATCC 43300 at 50 uM by RT-PCR method

Brc1cccc2[nH]c3ccccc3c12
MIC (Staphylococcus aureus [1]): 512 µg/mL | fold change (FC) (Staphylococcus aureus [2]): 16 | MIC (Staphylococcus aureus [3]): 8 µg/mL | fold change (FC) (Staphylococcus aureus [4]): 8.06 | MIC (Staphylococcus aureus [5]): 256 µg/mL | MIC (Staphylococcus aureus [6]): 2 µg/mL | Activity (Staphylococcus aureus [7]): inactive | fold change (FC) (Staphylococcus aureus [8]): 4 | Activity (Staphylococcus aureus [9]): inactive | Activity (Staphylococcus aureus [10]): inactive | fold change (FC) (Staphylococcus aureus [11]): 1 | MIC (Staphylococcus aureus [12]): 4 µg/mL | MIC (Staphylococcus aureus [13]): 32 µg/mL | MIC (Staphylococcus aureus [14]): 1020 µg/mL | MIC (Staphylococcus aureus [15]): 8 µg/mL | MIC (Staphylococcus aureus [16]): 64 µg/mL | fold change (FC) (Staphylococcus aureus [17]): 1 | MIC (Staphylococcus aureus [18]): 64 µg/mL | fold change (FC) (Staphylococcus aureus [19]): 1 | fold change (FC) (Staphylococcus aureus [20]): 1 | MIC (Staphylococcus aureus [21]): 8 µg/mL | MIC (Staphylococcus aureus [22]): 512 µg/mL | MIC (Staphylococcus aureus [23]): 0.5 µg/mL | fold change (FC) (Staphylococcus aureus [24]): 4 | MIC (Staphylococcus aureus [25]): 32 µg/mL | fold change (FC) (Staphylococcus aureus [26]): 1

Brc1cccc2c1[nH]c1ccccc12
Activity (Staphylococcus aureus [27]): inactive | Activity (Staphylococcus aureus [28]): inactive | fold change (FC) (Staphylococcus aureus [29]): 1.39 | fold change (FC) (Staphylococcus aureus [30]): 4 | Activity (Staphylococcus aureus [31]): inactive | Activity (Staphylococcus aureus [32]): inactive | fold change (FC) (Staphylococcus aureus [33]): 0.67 | Activity (Staphylococcus aureus [34]): inactive
